From ChEMBL document CHEMBL4513216, “Probing the Open Global Health Chemical Diversity Library for Multistage-Active Starting Points for Next-Generation Antimalarials” (ACS Infect Dis, 2020)

Experiment: Toxicity liver stage against HepG2, at 10uM
Format: cell-based
Design: test concentration 10 uM, cell line HepG2-A16-CD81EGFP
Settings: human, HepG2-A16-CD81EGFP cells; read-out: INHIBITION
How it was run: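 Uninfected HepG2-A16-CD81EGFP cells, 3 × 10^3 per well, 1536-well, plated on prespotted compound at 10 μM final, parasite-free screening media added to match infected plates; puromycin 10 μM positive, DMSO 0.5% negative; run in parallel with 48 h PbLuc assay at 37 °C, 5% CO2; viability by CellTiter-Glo luminescence, normalized to controls.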

| SMILES | cytotoxicity at 10 µM [%] |
| --- | --- |
| CC(C)Oc1cccc(C(=O)C2CCCN(S(=O)(=O)C(C)C)C2)c1 (configuration not stated) | 5.47 |
| COc1ccc2c(c1)CN(Cc1ccco1)C(=O)CCN2 | -2.59 |
| CN1CCN2C[C@@H](CO)[C@H](c3ccccc3)[C@H]2C1 | 8.78 |
| COCCn1ccc2c(C(=O)O)cccc21 | -3.37 |
| Cc1cc(NCCN)nc(-c2ccccc2O)n1 | 7.61 |
| CC(C)(CO)Nc1c(NCc2ccccc2)c(=O)c1=O | -2.96 |
| CC1CCCN(c2nccn3c(=O)[nH]nc23)C1 (configuration not stated) | 12.1 |
| CC(C)c1noc(C2CCN(S(=O)(=O)c3cccs3)CC2)n1 | 1.47 |
| COc1ccc(Cc2nnc(NC(=O)C3CC34CCC4)s2)cc1OC (configuration not stated) | -2.21 |
| O=c1[nH]c2ccc(S(=O)(=O)N(CCO)Cc3ccncc3)cc2[nH]1 | 1.07 |
| CNC(=O)C1CN(C(=O)c2cccs2)CCN(S(C)(=O)=O)C1 (configuration not stated) | 2.41 |
| CS(=O)(=O)c1cncnc1C1CCCN(C(=O)Cc2ccccc2F)C1 (configuration not stated) | 2.72 |
| Cc1cc(N2CCCC2(C)c2nc(C)cc(C(=O)N(C)C)n2)ncn1 (configuration not stated) | -0.846 |
| O=C(c1ccccn1)N1CCC2(CNS(=O)(=O)c3cnccc3O2)C1 (configuration not stated) | 14.5 |
| CCN(Cc1c(F)cccc1F)C(=O)c1ccncc1O | -1.22 |
| CN(Cc1nnnn1C1CC1)CC1COc2ccccc2O1 (configuration not stated) | -5.79 |
| Cc1c(C(=O)N2CC(=O)N(C)C2)nnn1-c1cccc2cccnc12 | 5.64 |
| CCOc1ccc(NC(=O)c2[nH]c(C)cc2C)cc1CO | 21.3 |
| OCCCNc1cccc(COC2CCCCC2)c1 | -0.23 |
| CC(C)OCCC(=O)NCC(O)c1c(Cl)cccc1Cl (configuration not stated) | -6.93 |
| COCCCN1CCN(CC2CCCO2)CC1 (configuration not stated) | -13.5 |
| O=C(NCc1ccc(-n2cncn2)nc1)c1cc[nH]n1 | -7.45 |
| O=c1[nH]c(C2CCOC2)nc2ccc(Br)cc12 (configuration not stated) | 7.85 |

| SMILES | cytotoxicity at 10 µM [%] |
| --- | --- |
| CC1CN(C)CCN1C(=O)c1cccn1Cc1cccnc1 (configuration not stated) | -13.5 |
| O=C1NCCCCC1NC(=O)N1CCc2ccccc21 (configuration not stated) | -0.734 |
| Cc1nn(C)c(C)c1C1COCCN1C(=O)NC1CC1 (configuration not stated) | 3.21 |
| CCc1cc(NCCCc2nc(C)no2)nc(-c2ccncc2)n1 | 2.63 |
| CC(C)(C(=O)N1CCC(CS(N)(=O)=O)CC1)c1ccccc1F | 6.03 |
| CCn1cnnc1CNC(=O)N1CCOC(c2ccccc2Cl)C1 (configuration not stated) | 9.32 |
| COc1ccc(N2CCC(NCc3csc(C(C)C)n3)CC2)cc1 | -15.9 |
| O[C@@H]1Cc2ccccc2[C@@H]1Nc1ncccc1F | 13.3 |
| CCn1nc(C)c(C(=O)N2CCC(Nc3ccc(C)nn3)CC2)c1C | 4.13 |
| O=C(NCc1ccccc1Cn1ccnc1)N1CCOCC1 | 0.84 |
| Cn1ccnc1CNC(=O)Nc1ccc(OC2CCC2)c(F)c1 | -4.92 |
| CCOC(=O)NC(CNC(=O)c1cccnc1SC)CC(C)C (configuration not stated) | 6.68 |
| CC(C)(C)c1noc(OCC(=O)NC2CCCC2)n1 | 2.68 |
| CC(=O)N1CCC(C(=O)NCCN2CCCC(C)C2)CC1 (configuration not stated) | 10.7 |
| O=C(Nc1ccnc(OC2CCOC2)c1)c1ccc(F)cc1Cl (configuration not stated) | 3.44 |
| Cc1cc(C)n(-c2ccccc2NC(=O)NCCCN(C)S(C)(=O)=O)n1 | -4.01 |
| COc1cc(NC(=O)c2ccc(F)cc2Cl)c(C(=O)N(C)C)cc1OC | -11.1 |
| CCN1CCCN(c2ncccc2C(=O)N2CCCCC2)CC1 | -5.1 |
| CS(=O)(=O)Cc1nc(CNc2ccc(F)c(F)c2)cs1 | -6.92 |
| NS(=O)(=O)N1CCC(C(=O)Nc2cccc(OC(F)F)c2)CC1 | -9.5 |
| CN(C)CCN(Cc1ccccc1)C(=O)C1=NNC(=O)CC1 | -6.49 |
| O=C(C1CSc2ccccc2O1)N1CCN(CCO)CC1 (configuration not stated) | -6.29 |
| COCC(=O)NCCSCCOc1cccc(Br)c1 | -9.2 |

| SMILES | cytotoxicity at 10 µM [%] |
| --- | --- |
| Cc1cc(C(=O)CN2CCN(c3cnccn3)CC2)c(C)n1C(C)C | 7.36 |
| CS(=O)(=O)c1nccn1Cc1ccc(OC(F)F)cc1 | -0.627 |
| Cc1cc(C(=O)N2CCN(Cn3cc(Cl)cn3)CC2)on1 | -6.81 |
| CCn1nc(C)cc1C(=O)NCc1nc(C)no1 | 0.304 |
| CCNC(=O)NC1CN(CC(=O)NCc2ccccc2C)C[C@@H]1OC (some centres not stated) | -1.6 |
| COCCN(C)c1cnn(C)c(=O)c1Br | 1.09 |
| O=C(NCc1csc(Br)c1)Nc1cn[nH]c1 | 2.1 |
| O=C(NCc1cccnc1N1CCCCC1)c1ccc2[nH]nnc2c1 | -1.19 |
| COc1cc(OC)c(CNC(=O)NCc2ccc(C#N)cc2)c(OC)c1 | 8.01 |
| Cc1cc(C)n(CC2CCCN2C(=O)Cc2cn3ccsc3n2)n1 (configuration not stated) | -12.5 |
| Cc1nn(C)c(N(C)C)c1CNCc1cccc(CN(C)C(C)C)c1 | 11.4 |
| Cc1nc(C2CCCN(C(=O)c3scnc3C)C2)no1 (configuration not stated) | -3.18 |
| COCC(=O)N1CCC2(C1)c1ccccc1S(=O)(=O)N2CC1CC1 (configuration not stated) | 4.39 |
| CN1CCO[C@@H]2CN(C(=O)NCc3cccc(F)c3)CC[C@@H]2C1 | -111 |
| c1cnc(N2CCCC3(COCCN(c4nncs4)C3)C2)cn1 (configuration not stated) | 1.77 |
| OCC1(O)CCN(c2ccnc3c(C(F)(F)F)cccc23)CC1 | -14.8 |
| Cc1cc(C)c2nc(CN3CCOCC(O)C3)cc(O)c2c1 (configuration not stated) | -3.89 |
| CCOc1ccc(-c2c(C#N)c(N)nc3c2COCC3)cn1 | -0.339 |
| Cc1cccc(C(C(=O)NCC2(Cn3nc(C)cc3C)CC2)N(C)C)c1 (configuration not stated) | 2.18 |
| Cc1ccc(CN(CCN(C)C)Cc2ncc[nH]2)s1 | -10.5 |
| c1cc2c(cc1-c1noc3c1CN(C1CCSC1)CC3)OCO2 (configuration not stated) | -16.9 |
| Cc1cc(NCCc2cnccn2)nc(-c2ccccc2O)n1 | 10.9 |
| Cc1noc(-c2ccc(N3CCC[C@H]3CO)nc2)n1 | 1.48 |

| SMILES | cytotoxicity at 10 µM [%] |
| --- | --- |
| CCOC(=O)N1CCCC2(CCN(Cc3ccccc3C#N)C2)C1 (configuration not stated) | 3.37 |
| CC1=C(C(=O)N(C)Cc2n[nH]c3c2CCCCC3)C(C)NC(=O)N1 (configuration not stated) | -0.178 |
| CSCCNC(=O)C1CCC(=O)N(C2CCCC2)C1 (configuration not stated) | -3.75 |
| CCOc1ccc(CCCC(=O)N2CCC(c3nnn[nH]3)CC2)cc1C | -3.57 |
| O=C(NCCc1nc2ccccc2s1)c1coc(CN2CCOCC2)c1 | -5.69 |
| O=C(CN1CCCC1=O)NCc1cccnc1Oc1ccc(F)c(F)c1 | 1.87 |
| CCC1(C(=O)O)CCCN(C(=O)c2ccc(O)c(Cl)c2)C1 (configuration not stated) | -8.87 |
| CN(C)Cc1nnc(C2CCCN(c3cc(C(F)(F)F)ccn3)C2)n1C (configuration not stated) | -11.9 |
| Cc1cc(C[C@@H]2COC[C@@H]2NC(=O)CN2CCc3ccccc3C2)on1 | 6.7 |
| Cc1cn(Cc2nc(CC(C)C)nn2-c2ccccn2)c(=O)[nH]c1=O | -8.66 |
| CN(C)CCCN1CC2(CCN(C(=O)C3(C)CCCCO3)CC2)OC1=O (configuration not stated) | -8.76 |
| Cc1c(O)cccc1C(=O)N1CCCC2(C1)C(=O)N(C)c1ccccc12 (configuration not stated) | 4.34 |
| C=C(C)COc1cccc(C(=O)N(CC)Cc2noc(C)n2)c1 | -4.15 |
| Cc1cc(-c2nn(C)c(Cl)c2CN2CCOC(C(=O)O)C2)no1 (configuration not stated) | 4.04 |
| Cn1ncc(C2CC(=O)NCc3nc4ccccn4c32)c1C1CC1 (configuration not stated) | 6.9 |
| Cc1cc(N[C@H](CO)COCc2ccccc2)n2nc(C)cc2n1 | 0.324 |
| Cc1ccsc1-c1nccn1CCN1CCCCC1CO (configuration not stated) | -8.11 |
| CN1CCCN(CC(=O)N2CCc3[nH]c(-c4ccccc4)nc3C2)CC1 | -0.0342 |
| O=S(=O)(c1c(N2CCCC2)ccc2nonc12)N1CCCC1 | 5.95 |
| CSCCCn1ccnc1-c1cccc(C#N)c1 | -13.3 |
| CCC(Oc1ccc(N(C)S(C)(=O)=O)cc1)C(N)=O (configuration not stated) | -4.18 |
| CC(NC(=O)C1CCN(C(C)C)CC1)c1nncn1C1CCCC1 (configuration not stated) | -6.93 |
| CC(O)c1cn(C2CCN(C(=O)C3(C)CCN(C)CC3)CC2)nn1 (configuration not stated) | -0.293 |

| SMILES | cytotoxicity at 10 µM [%] |
| --- | --- |
| Cc1cc(N2CCC(c3nnc(CN(C)C)n3C3CC3)CC2)ccn1 | 7.57 |
| CNC(=O)C1(c2cnccn2)CCCN1C(=O)c1ccccc1OC (configuration not stated) | 3.1 |
| N#Cc1cccc(NC(=O)C2CCCN2c2nccs2)c1 (configuration not stated) | -5.28 |
| Cc1ccc(C(=O)N2CCCN(Cc3cccs3)CC2)c(=O)[nH]1 | 1.45 |
| NC(=O)c1cc(C2CCCN(CCOCC3CC3)C2)n[nH]1 (configuration not stated) | -11.5 |
| CCn1c(CN2CCN(C(=O)C3CCC3)CC2)nc2c(F)cccc21 | -3.78 |
| O=C(Nc1cc(F)ccc1OCC1CCCO1)N1CCCC1 (configuration not stated) | -6.49 |
| CN(C)c1cc(CNC(=O)Nc2ccc(F)cc2)ccn1 | 0.0418 |
| NC(=O)C1CCN(C(=O)c2cccc(OCc3cscn3)c2)CC1 | -15.5 |
| Cc1cnn(CCNCc2nc(Cc3ccccc3)no2)c1 | -7.7 |
| O=C(NCCNc1ccc(C(F)(F)F)cn1)c1ccc(Br)cc1F | 7.15 |
| CNc1cc2c(nn1)CCN(C(=O)c1cc(F)cc(F)c1)C2 | -5.97 |
| CC(=O)Nc1nc(C(=O)NC(C)c2ccc3c(c2)OCCO3)cs1 (configuration not stated) | 0.409 |
| Cc1n[nH]c(=O)c2c(NC(=O)CN3CCCC(C(F)(F)F)C3)oc(C)c12 (configuration not stated) | -4.87 |
| O=C(NCC1CC1)[C@H]1CN(Cc2nccs2)C[C@H]2OCC[C@@H]12 | -109 |
| COCCN1CCc2cc(C(=O)N(C)C)c(NC(C)C)nc2CC1 | -3.91 |
| O=C(C1CC=CC1)N1CCC2(CCN(Cc3ccccn3)C2=O)C1 (configuration not stated) | 0.908 |
| Cc1noc([C@H]2C[C@H]3OCC[C@H]3N(Cc3ccc4c(c3)OCO4)C2)n1 | 2.67 |
| CN(Cc1ccco1)[C@@H]1CN(Cc2ccsc2)C[C@@H]2CCCO[C@@H]21 | 9.59 |
| O=C([C@H]1C[C@H]2CN(c3ncc(F)cn3)C[C@@H]1O2)N1CCOCC1 | -109 |
